Laboratory results reported in ChEMBL document CHEMBL1154745, “Synthesis and biological evaluation of N-aryl-1,4-dihydropyridines as novel antidyslipidemic and antioxidant agents” (2010).

How the values were obtained:
[1] = Antioxidant activity assessed as inhibition of microsomal lipid peroxidation at 200 ug/mL; assay type: functional; set-up: scale not given: the % may be the effect or the level left
Method in brief: (§1)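 Inhibition of lipid peroxidation in microsomal fractions, sonicated in phosphate buffer, was read out as nmol MDA formed/h/mg protein.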

Rattus norvegicus [2] = assay: Antidyslipidemic activity against triton-induced hyperlipidemia in Charles Foster rat assessed as reduction in plasma triglyceride level at 100 mg/kg, po after 18 hrs relative to control; assay type: functional; set-up: scale not given: the % may be the effect or the level left
Method in brief: (§2)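 Adult male Charles Foster rats (200–225 g) were given Triton WR-1339 400 mg/kg i.p. Test agent was suspended in 0.2% w/v gum acacia in water and dosed orally at the same time. There were five rats per group, and controls received vehicle. At 18 h, retro-orbital blood was taken into EDTA and centrifuged at 2500g, 4 °C, 10 min. Plasma was diluted 1:3 in saline, and lipids were measured by standard enzymatic kits.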

[3] = Antioxidant activity assessed as hydroxyl radical scavenging activity at 100 ug/ml; assay type: functional
[4] = Antioxidant activity assessed as superoxide radical scavenging activity at 200 ug/ml; assay type: functional
Method in brief: (§3)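 Superoxide was generated enzymatically by xanthine with xanthine oxidase (0.04 U) and nitroblue tetrazolium in 100 mM phosphate buffer, pH 8.2, with or without test agent. Mixtures were incubated at 37 °C for 30 min and stopped with glacial acetic acid. Formazan formation was measured spectrophotometrically.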

[5] = Antioxidant activity assessed as superoxide radical scavenging activity at 100 ug/ml; assay type: functional; method in brief: as §3
[6] = Antioxidant activity assessed as hydroxyl radical scavenging activity at 200 ug/ml; assay type: functional
Rattus norvegicus [7] = assay: Antidyslipidemic activity against triton-induced inhibition of post heparin lipolytic activity in Charles Foster rat at 100 mg/kg, po after 18 hrs; assay type: functional; set-up: scale not given: the % may be the effect or the level left
Method in brief: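 Triton WR-1339 hyperlipidemia model in male Charles Foster rats (200–225 g): 400 mg/kg i.p. triton plus oral test agent in gum acacia suspension, with five rats per group. After 18 h, post-heparin lipolytic activity was determined by the Wing and Robinson method on plasma, using spectrophotometry and an auto-analyzer.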

Rattus norvegicus [8] = assay: Antidyslipidemic activity against triton-induced hyperlipidemia in Charles Foster rat assessed as reduction in plasma phospholipid level at 100 mg/kg, po after 18 hrs relative to control; assay type: functional; set-up: scale not given: the % may be the effect or the level left; method in brief: as §2
Rattus norvegicus [9] = assay: Antidyslipidemic activity against triton-induced hyperlipidemia in Charles Foster rat assessed as reduction in total cholesterol level at 100 mg/kg, po after 18 hrs relative to control
[10] = Antioxidant activity assessed as inhibition of microsomal lipid peroxidation at 100 ug/mL; assay type: functional; set-up: scale not given: the % may be the effect or the level left; method in brief: as §1

Compound | Activity [1] [%] | Activity (Rattus norvegicus [2]) [%] | Activity [3] [%] | Activity [4] [%] | Activity [5] [%] | Activity [6] [%] | Activity (Rattus norvegicus [7]) [%] | Activity (Rattus norvegicus [8]) [%] | total cholesterol lowering (Rattus norvegicus [9]) [%] | Activity [10] [%]
CCOC(=O)C1=C(C)N(c2ccccc2)C=CC1c1ccccc1[N+](=O)[O-] (centres undefined) | -25.1 | 10.5 | -11.5 | -33.6 | -20.6 | -26.9 | 12.3 | 5.7 | 14 | -19.2
COC(=O)C1=C(C)N(c2ccccc2)C=CC1c1ccccc1 (centres undefined) | -37.3 | 18.7 | -26.9 | -43 | -25.9 | -23 | 10.9 | 21.3 | 24.8 | -21.5
COC(=O)C1=C(C)N(c2ccccc2)C=C(C)C1c1ccccc1 (centres undefined) | -37.4 | 8.1 | -14.1 | -48 | -21.1 | -33.1 | 8.4 | 11 | 11 | -22.7
OC[C@@H](O)[C@@H](O)[C@H](O)[C@H](O)CO |  |  | -31.2 |  |  | -44.5 |  |  |  | 
CCOC(=O)C1=C(C)N(c2ccc(Cl)cc2)C=CC1c1ccccc1 (centres undefined) | -34.4 | 9.8 | -20.8 | -37.4 | -19.1 | -31.1 | 8.3 | 16.5 | 16 | 
COC(=O)C1=C(C)N(c2cccc(Cl)c2)C=C(C)C1c1ccccc1 (centres undefined) | -22.8 | 8.9 | -12 | -35.3 | -21.3 | -23 | 13.9 | 13.4 | 12.2 | -16.2
COC(=O)C1=C(C)N(c2cccc(C)c2C)C=C(C)C1c1ccccc1 (centres undefined) | -33.1 | 25.7 | -19.7 | -32.2 | -23.6 | -29.3 | 23.7 | 23.9 | 24.1 | -22.7
Oc1ncnc2[nH]ncc12 |  |  |  | -77.5 | -66.4 |  |  |  |  | 
Cc1ccc(C)c(OCCCC(C)(C)C(=O)O)c1 [GEMFIBROZIL] |  | 36.1 |  |  |  |  | 34.2 | 39.1 | 37.1 | 
CC1=C(C(=O)OC(C)(C)C)C(c2ccccc2)C=CN1c1ccccc1 (centres undefined) | -42.1 | 11 | -23.1 | -52.9 | -30.7 | -37.1 | 8.4 | 12.8 | 11.5 | -35.7
CC1=C(C(=O)OC(C)(C)C)C(c2ccccc2)C=CN1c1ccc(Cl)cc1 (centres undefined) | -26.6 | 11.5 | -19.2 | -48 | -24.5 | -34.6 | 8.9 | 13.5 | 15.5 | -18.5
CCOC(=O)C1=C(C)N(c2ccccc2)C=CC1c1ccccc1 (centres undefined) | -37.1 | 25.3 | -13.8 | -34 | -21.5 | -29.3 | 16.3 | 28.5 | 21.9 | -19.9
COC(=O)C1=C(C)N(c2ccccc2)C=CC1c1ccc(OC)cc1 (centres undefined) | -30.3 | 18.7 | -18.3 | -44.8 | -29.8 | -27.7 | 9.8 | 18.7 | 18.1 | -17.6
Cc1c(C)c2c(c(C)c1O)CC[C@@](C)(CCC[C@H](C)CCC[C@H](C)CCCC(C)C)O2 | -52.1 |  |  |  |  |  |  |  |  | -43.9
CCOC(=O)C1=C(C)N(c2ccc(Br)cc2)C=CC1c1ccccc1 (centres undefined) | -32.1 | 12.1 | -14.8 | -28.4 | -18.7 | -35.7 | 12 | 12.5 | 18.3 | -20.7
CCOC(=O)C1=C(C)N(c2ccc(C)cc2)C=CC1c1ccccc1 (centres undefined) | -38.4 | 21.2 | -20.7 | -35.8 | -22.9 | -32.7 | 24.9 | 23.7 | 18.7 | -23.5
COC(=O)C1=C(C)N(c2ccc(OC)cc2)C=C(C)C1c1ccccc1 (centres undefined) | -28.9 | 20.7 | -13.9 | -34.7 | -19.8 | -22.6 | 14.7 | 15.3 | 15 | -14.7
CCOC(=O)C1=C(C)N(c2ccc(F)cc2)C=CC1c1ccccc1 (centres undefined) | -35.8 | 13.6 | -10.9 | -42.5 | -25.7 | -25.5 | 8.1 | 15.3 | 17 | -28.5
